Here are results for 48 sequences from the EternaBench riboswitch data.

The test system of this series is MS2 coat protein. Nature of the series: apparent Kd, MS2 coat protein; higher = weaker binding; RNA-MaP array; FMN 200 µM where present. The method, boiled down:
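The titrant was SNAP-549-labelled MS2 coat protein, run from 0.7 or 1.5 nM in doubling steps to 3 µM. It was applied to designs transcribed by stalled E. coli RNA polymerase on Illumina sequencing-chip clusters, without ligand first and then with constant ligand, in 100 mM Tris-HCl pH 7.5, 80 mM KCl, 4 mM MgCl2, BSA, DTT, yeast tRNA and Tween-20. The apparent Kd is the median of filtered per-cluster binding-curve fits, with green signal normalised to red-channel RNA signal and control-cluster median Fmax.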

The mark [1] stands for this setting: designed as: OFF switch for flavin mononucleotide, no ligand.
[2] abbreviates: ligand present: flavin mononucleotide, designed as: OFF switch for flavin mononucleotide.
The mark [3] stands for this setting: designed as: ON switch for flavin mononucleotide, no ligand.
[4] abbreviates: ligand present: flavin mononucleotide, designed as: ON switch for flavin mononucleotide.

As a reminder, the apparent Kd is the concentration giving half-maximal binding under the conditions of the assay. Turning to “GGGCUGUCAGGAUAUACAUGAGGAUCACCCAUGUCGAGCUGUGAUAGGGCAAGAGUAGGUAGAAGGGACGAGAG”, the “apparent Kd” value is, setting by setting: under setting [1], 34.7 nM; under setting [2], 36.1 nM. On the same counts, the results for “UUUAUAUAGUAAGGAUAUGUAUUAUUUCUAUCAACAGAAGGUACUGACAUGAGGAUCACCCAUGUUUUAGUGUGGGCAUGUAGU” are 261 nM and 381 nM. With “ACGCGAUGGGAGAAGGUACUUUAAAAUAUUUCCACAUGAGGAUCACCCAUGUAAGGAUAUCCCAUCGUUAAAUAUUAUACAGCA”, the “apparent Kd” value runs as follows: under setting [1], 7.07 nM; under setting [2], 5.91 nM.

For “CAGCGAUAGCUGAACAAUCUAUCUGAGGAUAUUCAUAUAAACAUGAGGAUCACCCAUGUAAAUUGGGAGAAGGCAGAUAGAUUG”, the “apparent Kd” value under setting [3] stood at 18 nM and the “apparent Kd” value under setting [4] came to 5.06 nM. As to “UUAUUUAUACAAGGAUAUCAAUUAUAUACAAAUCCAACAUGAGGAUCACCCAUGUUUUAUUUUUUUGAGAAGGUGUAUUGUCAG”, the “apparent Kd” value was 32.8 nM under setting [3] and 32 nM under setting [4]. On to “AGCACGAAAGUGCAACGAUGUACGAGAAGGACAUGAGGAUCACCCAUGUAGCAGUAACUGCAAAUGUAGGAUAUCGUACAUCGA”, for which the “apparent Kd” value is, setting by setting: under setting [1], 6.54 nM; under setting [2], 14.7 nM. The matching figures for “UAUAUAUAGGCAGGAUAUACAUGUAUAUAUAAUAUAUUAUAUAAUAUUACAUGAGGAUCACCCAUGUAGAAGGGCCAUAAUAUA”: 48.3 nM and 66.9 nM. On the same counts, the results for “UGACGGAGCAGAGGAUAUUACAUGAGGAUCACCCAUGUAUGAACCAAUAGCUGGAAACAGCAAUGUAAGAAGGCUGCUCCGACA” are 11.6 nM and 147 nM. The matching figures for “CAAUUUAUAUCAGGAUAUACAAUACAAUGAUUAGUAGAAGGGAUUAAUACAUGAGGAUCACCCAUGUCAUGUGUCAUAAUAACC”: 24.2 nM and 19.1 nM. On to “AAUGAGCUAGGAUAUACAUGAGGAUCACCCAUGUAAAAUAGGUCAUGGAGGAACCACUGUAGAAGGAGCAGGGC”, for which the “apparent Kd” value was determined as 45.4 nM under setting [1] and 72.1 nM under setting [2]. For “AAUAAACUCACAGGAUAUAGCAUAGGUCGCCUGAACUUACAGGCGACUAUGCUAGAAGGGUGACCACAUGAGGAUCACCCAUGU”, the “apparent Kd” value under setting [3] stood at 847 nM and the “apparent Kd” value under setting [4] was determined as 168 nM.

As for “GCAUACAUUCGAGGAUAUCGGUGAACAAAUUAACGAGAAGGCGAUAUAAUUUUUAAACUUAUUGACAUGAGGAUCACCCAUGUA”, the “apparent Kd” value by setting is: under setting [3], 23.2 nM; under setting [4], 20.8 nM.

On to “ACGUAAAUUCGAGGAUAUCGGUGAUAUAAUUUACGAGAAGGCGAUAAUUGUGAUAAACUUAUAGACAUGAGGAUCACCCAUGUA”, for which the “apparent Kd” value was 42.7 nM under setting [3] and 37.9 nM under setting [4]. On to “GGACGUCACAUUUACAUGAGGAUCACCCAUGUCUCUUGACAUGAGGAUAUGUAUACUAAUUGUAUACAGAAGGCAUGGACGUCC”, for which the “apparent Kd” value by setting is: under setting [3], 1010 nM; under setting [4], 168 nM. On the same counts, the results for “UUUUUUUUUAGAGGAUAUAUUGUGUGUUAUAUAAUAGAAGGCUAAACAUGACAUGACACAUGAGGAUCACCCAUGUAUGUCCAU” are 22.7 nM and 18.2 nM. As for “GAUCUGAUAGGAUAUACAUGAGGAUCACCCAUGUGCGAGCUAGCGAAAGCUAGCUCAGGUAGAAGGGUCAGAUC”, the “apparent Kd” value under setting [1] worked out at 12 nM and the “apparent Kd” value under setting [2] is 15.5 nM. Turning to “GUAGCAUACCGAGGAUAUUCAUACCGUAAUCGGACAUGAGGAUCACCCAUGUGGCGAAAGCCUUGGGAGAAGGCGGAAUGCUAC”, the “apparent Kd” value runs as follows: under setting [3], 630 nM; under setting [4], 27.6 nM. For “GACGGUGAUGUAGGAUAUACGCUGGAUAACAGCGUAGAAGGACAUGAGGAUCACCCAUGUAAAGUGUCUCUAAAUAACACCGUC”, the “apparent Kd” value runs as follows: under setting [1], 20.7 nM; under setting [2], 47.5 nM. Regarding “CGAACCAUGUAGAAGGCUGUCUUAAAAUAGGACAGAGGAUAUACAUGAGGAUCACCCAUGUACUCCUUUAAAAGGUUCGAAAUA”, the “apparent Kd” value under setting [2] was determined as 7.03 nM. As for “CCGUCAAUCGAGAAGGGCCUAUGUGCUACACCGGCAGGAUAUCGACAUGAGGAUCACCCAUGUUGGCGAUCCUUUUUGGCGGAC”, the “apparent Kd” value by setting is: under setting [1], 135 nM; under setting [2], 36.5 nM. The matching figures for “AGAUUUCAUGAGGAUAUCGUAUUAGAUUUAUUGCGAGAAGGCAUGACAUGAGGAUCACCCAUGUAGUGUUGGUU”: 49.3 nM and 96.6 nM. The matching figures for “AAUUUAAGAUGAGGAUAUUGACAUGAGGAUCACCCAUGUAUUUGGGAAUGUUUACUGAAUUCUUACAAGAAGGUAUACGAACUU”: 185 nM and 138 nM. The matching figures for “AAAAAGUCAGGAUAUAGAAAAGGUCACGAAAGUGACAAAGGCUAGAAGGGACAUGAGGAUCACCCAUGUAAAAA”: 31.9 nM and 31.1 nM. With “AUUAUUAUAUUAUACAUGAGGAUCACCCAUGUUAUAAGUCAUGAGGAUAUGGUUUUGUAGAUUUUCCAGAAGGCAUUUAACUUA”, the “apparent Kd” value was determined as 13.3 nM under setting [3] and 7.8 nM under setting [4]. On the same counts, the results for “AUUUUCCUGGCAGGAUAUCUUACACAUGAGGAUCACCCAUGUACAAAAGUGGGAGAAGGGUCGUGGAGGUGUAUAGUCGAAUAG” are 79.2 nM and 36.1 nM. The matching figures for “GCGAUUGCGUAGAAGGUACAAUAUAUUUCAUUGUAAGGAUAUACUUACAUGAGGAUCACCCAUGUUAAAGGAUUUAGCAAUCGC”: 12.4 nM and 10.3 nM. Take “GUCGUGUGAGGAUAUGAUUUUUCGGCGGGAUUGCGACUGCUUCAGAAGGCACAUGAGGAUCACCCAUGUAUGUC”: the “apparent Kd” value is, setting by setting: under setting [1], 10.7 nM; under setting [2], 25.5 nM. As for “AUGGAACAUGAGGAUCACCCAUGUGAGGAUAUCGUCGGCGCGCUUGAAACGAGCUGCCCGAGAAGGCACAGUGG”, the “apparent Kd” value reads like this: under setting [1], 160 nM; under setting [2], 238 nM.

Take “UAAUGACAUGUAGGAUAUCGAGGCCUAUGGCCUCGAGAAGGACAUGAGGAUCACCCAUGUAUUCCGAAUGAAUCAAAUAAUAAA”: the “apparent Kd” value runs as follows: under setting [1], 15.6 nM; under setting [2], 30.8 nM.

Regarding “UUGGACGUCGUAGGAUAUGUAGGAUAUUCCUACAUGAGGAUCACCCAUGUUGACAUGGCAGAAGGACAGAAGGACGAUGUCCAU”, the “apparent Kd” value under setting [3] was 938 nM and the “apparent Kd” value under setting [4] came to 129 nM.

With “UAAAUCAAGUCAGGAUAUCGUGCGGUUGGUCGUUACAUGAGGAUCACCCAUGUCUUCCGUUAGCUCGAGAAGGGACGUGAGCCC”, the “apparent Kd” value runs as follows: under setting [3], 40 nM; under setting [4], 11.5 nM. Take “GCGUUGUACGAGAAGGCCAAUACAUGAGGAUCACCCAUGUUAAGUUGUUUUGGAGGAUAUCGAUCAUCUACAAUAAUGCAACGC”: the “apparent Kd” value is, setting by setting: under setting [1], 6.74 nM; under setting [2], 6.03 nM.

For the sequence “ACAACCAGAGGAUAUGCGCAUAGAUCAGACUUUGUUUCUGAACAUGAGGAUCACCCAUGUAGAAGGCUGUAACA”, the “apparent Kd” value by setting is: under setting [1], 34.9 nM; under setting [2], 33.9 nM. The matching figures for “AAGUAGUGUGUGAGGAUAUUGGUGGAAUGACAUAUUAAGAAGGCACAUGAGGAUCACCCAUGUGGGUUGUCACG”: 49.2 nM and 120 nM. In the case of “GCCUAGCUAGGAUAUACCCAGGGUUUGUUCUCUAACGACACACAUGAGGAUCACCCAUGUAGAAGGAGCCGGGA”, the “apparent Kd” value by setting is: under setting [1], 47.2 nM; under setting [2], 41.4 nM. On to “GGGUACAUCGGAGGAUAUCAUGUAAAUACAUGAGGAUCACCCAUGUCGAUGGAUACAUCGGAGAUUGAGAAGGCCGAUGUACCG”, for which the “apparent Kd” value reads like this: under setting [3], 13 nM; under setting [4], 5.34 nM. Take “CUGGUGUGAGGAUAUCAAAGACCUCGGGAAAGAACCGAGAAUGAGAAGGCACAUGAGGAUCACCCAUGUAACAA”: the “apparent Kd” value under setting [1] stood at 18.2 nM and the “apparent Kd” value under setting [2] stood at 30.7 nM.

Regarding “GGUGCCAUGUAGAAGGCAGAUCUGAUUCAGAUCUGAGGAUAUACAUGAGGAUCACCCAUGUAAAGGCACCGCACGAGAGUGCAA”, the “apparent Kd” value is, setting by setting: under setting [1], 6.51 nM; under setting [2], 8.81 nM.

Regarding “CUAGCAGAUGUAGGAUAUGCUCAGGAUAACUGAGCAGAAGGACAUGAGGAUCACCCAUGUAAAGUGUCUCUAAAUAACUGCUAG”, the “apparent Kd” value turned out to be 22.9 nM under setting [1] and 80.5 nM under setting [2]. As for “GGAUGACAAAGUCAUCCAAAUCGAACAUGAGGAUCACCCAUGUAGGAUAUGCUUCUCAAAGAGAAGCAGAAGGACAUGUGCUUU”, the “apparent Kd” value under setting [1] worked out at 37.8 nM and the “apparent Kd” value under setting [2] was determined as 228 nM. On the same counts, the results for “AAAUGCUGAGGAUAUACAUGAGGAUCACCCAUGUACUAAACUCGCAAGGGCAUCCGGUGUAGAAGGCAGCCUCA” are 17.3 nM and 39.7 nM. On the same counts, the results for “GUGAAGUGAGGAUAUACGAGAGAGGCUGAACCGGACGAGAAGUAGAAGGCACAUGAGGAUCACCCAUGUAAGGA” are 33 nM and 32.1 nM. Turning to “AAAGACAGACAUGAGGAUCACCCAUGUUACGAAGAUAAUGGGAGAAGGGCGAUUGCAAAGCAAUCGCAGGAUAUUCAUAUUGUC”, the “apparent Kd” value reads like this: under setting [3], 39.6 nM; under setting [4], 10.8 nM. As to “UUAUUUAGUGUGAGGAUAUGCUGGUCCAUAGAUCAGCAGAAGGCACAUGAGGAUCACCCAUGUAAUAUAUUAAU”, the “apparent Kd” value is 26.5 nM under setting [1] and 202 nM under setting [2]. The matching figures for “CGUUCAGAGAACGAUACGAAUAGACAUGAGGAUCACCCAUGUAGAAGGACAACGGAAUAAACGUUGUAGGAUAUACAUUUAGUG”: 41.3 nM and 111 nM. On the same counts, the results for “GUCAGCUCGUGAGGAUAUACAACACUGCUUCGGCAGUGUAUUAAGAUCACAUGAGGAUCACCCAUGUAGAAGGCACGGGCUGAU” are 14 nM and 323 nM. As for “UGGUACAUGGGAGGAUAUCAUGUUCUUACAUGAGGAUCACCCAUGUCGAUGGAGACAUCGGAGAUUGAGAAGGCCCAUGUACCU”, the “apparent Kd” value came out at 1070 nM under setting [3] and 54.2 nM under setting [4]. “GGAGCACACAUUAACAUGAGGAUCACCCAUGUCAAAAGACAUGAGGAUAUGGAUCCGAAAAGGAUCCAGAAGGCAUGGCGCUCC”: the “apparent Kd” value reads like this: under setting [3], 103 nM; under setting [4], 9.9 nM.
